Source: PubChem
A selection: hits, their analogues and other compounds. The true share with any hit is near 2.9%.
TRPC4 block: inhibitors of mouse TRPC4 channel, primary screen, Fluo4 calcium, HEK293 TRPC4beta/mu-opioid cells. Short transient receptor potential channel 4 (Mus musculus), Q9QUQ5. DAMGO-evoked Fluo4 calcium flux; stronger effect = lower value. B-score at 10 µM. actives 0.39% (n = 300,000). AID 2247, 2010;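 active = B-score over 3 SD under the library average, no early fluorescence shift, positive overall ratio signal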
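Assay system: Stable TRPC4beta/mu-opioid receptor HEK293 cells | Reagent: DAMGO in two steps, submaximal then maximal | Compound dosing: Single concentration per test compound | Signal: Fluo4 Ca2+ flux fluorescence | Evaluation: Per-well B score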
TRPC4 act: activators of mouse TRPC4 channel, primary screen, Fluo4 calcium, HEK293 TRPC4beta/mu-opioid cells | actives 0.49% (n = 310,000) | B-score at 10 µM | Fluo4 calcium fluorescence; stronger effect = higher value;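 active = B-score above 5 SD of library B-scores, and initial fluorescence ratio not above library mean plus 5 SD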;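 note: positive B-score marks a calcium rise read as TRPC4 activation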
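Assay system – TRPC4beta and mu-opioid receptor HEK293 stable cells · Measured by – Fluo4 fluorescence, kinetic · Schedule – dye loading 45 min room temperature, 110 s kinetic read · Read-out – B-scored integrated calcium fluorescence ratio · Controls – buffer and maximal DAMGO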
TRPC6 act: mouse TRPC6 channel activators, primary screen, cell-based, HEK293, membrane potential dye. HEK293-TRPC6 membrane potential dye fluorescence; stronger effect = higher value. B-score at 10 µM. actives 0.13% (n = 310,000);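 active = B-score of the integrated fluorescence ratio above library mean plus 3 SD, and starting fluorescence ratio within library mean plus 5 SD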;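 note: higher score means more depolarization so channel activation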
TRPC4 potent: positive allosteric modulators of TRPC4, primary screen, cell-based, mouse TRPC4beta, HEK293 mu-opioid, Fluo-4 calcium; Short transient receptor potential channel 4 (Mus musculus), Q9QUQ5; actives 0.42% (n = 310,000); DAMGO EC20, Fluo-4 Ca2+ flux; stronger effect = higher value; B-score at 10 µM;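 active = B-score of calcium response area above 5 SD of library B-scores, with initial fluorescence ratio within 5 SD of library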
TRPC6 inh: mouse TRPC6 channel inhibitors, primary screen, cell-based, HEK293, membrane potential dye | Short transient receptor potential channel 6 (Mus musculus), Q61143 | ACh-evoked depolarization; stronger effect = lower value | B-score at 10 µM | actives 1.1% (n = 310,000);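 active = B-score under library mean minus 3 SD, initial fluorescence not abnormally high, positive integrated signal ratio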;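 note: B-score derived from integrated fluorescence ratio over the kinetic read; more negative B-score means stronger inhibition of depolarization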
Kir21 block: inhibitors of mouse Kir2.1 inward-rectifier potassium channel | B-score at 10 µM | actives 0.85% (n = 310,000) | HEK293-Kir2.1, FluxOR thallium flux fluorescence; stronger effect = lower value | Inward rectifier potassium channel 2 (Mus musculus), P35561;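 active = fluorescence ratio B-score at or below minus 3 SD of library scores, with starting-brightness B-score within 2 SD, cut at about -4.2 in these data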;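 note: channel flux triggered by added potassium and thallium sulfate stimulus; B-score of peak minus minimum fluorescence over baseline after thallium stimulus; more negative B-score means stronger Kir2.1 block with less thallium influx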
Target sequence (P35561 whole entry, looked up): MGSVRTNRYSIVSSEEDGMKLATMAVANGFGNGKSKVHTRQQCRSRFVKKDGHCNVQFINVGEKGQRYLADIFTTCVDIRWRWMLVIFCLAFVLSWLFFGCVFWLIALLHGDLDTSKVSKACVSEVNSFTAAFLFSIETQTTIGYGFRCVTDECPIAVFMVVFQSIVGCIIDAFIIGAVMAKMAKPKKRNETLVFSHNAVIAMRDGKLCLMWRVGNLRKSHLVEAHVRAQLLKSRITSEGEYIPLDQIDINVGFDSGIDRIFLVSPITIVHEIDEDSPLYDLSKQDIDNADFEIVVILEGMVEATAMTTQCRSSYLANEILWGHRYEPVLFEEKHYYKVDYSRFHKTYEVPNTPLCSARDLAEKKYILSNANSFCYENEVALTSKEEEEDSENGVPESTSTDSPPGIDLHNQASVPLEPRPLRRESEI
TRPC4 sel inh 2: mouse TRPC4 off-target activity of TRPC6 inhibitors, second screen. shares compounds with TRPC6 inh. AID 2776. actives 42% (n = 920). HEK293 TRPC4/MOR, membrane potential dye fluorescence; channel activated by saturating DAMGO dose. inhibition, % at 10 µM;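 active = compounds whose fluorescence signal differed from control wells by over 3 SD, either direction, in both duplicate plates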
TRPC4 spec: mouse TRPC4 modulation by TRPC6 hits, confirmation, selectivity assay for TRPC6 inhibitor project, cell-based, HEK293 TRPC4/mu-opioid, membrane potential dye; actives 61% (n = 920); membrane potential fluorescence; activity change, negative = inhibition, % at 10 µM; shares compounds with TRPC6 inh;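 active = rise or fall in signal beyond 3 SD of buffer-only wells in both replicate plates, either sign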;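 note: integrated kinetic ratio of fluorescence range over baseline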
HEK293 MPD ctr 2-1: nonspecific membrane potential effects, parental HEK293, confirmation, counter-screen for TRPC6 inhibitor project, cell-based, second counter screen; signal change vs control, % at 10 µM; actives 31% (n = 920); shares compounds with TRPC6 inh; AID 2779, 2010; parental HEK293 membrane potential dye fluorescence; maximal acetylcholine challenge after compound addition;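 active = membrane potential signal moving either way by over 3 SD of the maximum-effect control, in both duplicate plates, meaning non-specific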
HEK293 MPD ctr-1: membrane potential modulation in parental HEK293, confirmation, counter-screen for TRPC6 inhibitor project, cell-based. shares compounds with TRPC6 inh. parental HEK293 membrane potential dye fluorescence. membrane potential signal change, % at 10 µM. actives 60% (n = 920). AID 2780, 2010;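 active = membrane potential signal shifting up or down by more than 3 SD of buffer-only wells, on both duplicate plates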
HEK293 MPD ctr-2: parental HEK293 membrane potential modulation, confirmation, counter-screen for TRPC6 modulator project, cell-based; shares compounds with TRPC6 inh; membrane potential dye fluorescence; membrane potential signal change, % at 10 µM; actives 51% (n = 2,400); AID 488924, 2010;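 active = membrane potential signal moves up or down beyond 5 SD from buffer-only wells, on both duplicate plates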
HEK293 MPD ctr 2-2: parental HEK293 nonspecific activity of TRPC6 modulators, second screen; membrane potential dye fluorescence; after compound, maximal acetylcholine stimulation; inhibition, % at 10 µM; actives 14% (n = 2,400); shares compounds with TRPC6 inh;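 active = membrane potential signal drops by more than 5 SD from the mean control signal, in both duplicate plates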
TRPC4/MOR mod: TRPC4 modulation by TRPC6 hit compounds, confirmation, selectivity assay for TRPC6 modulator project, cell-based, HEK293 TRPC4/mu-opioid, membrane potential dye, mouse; shares compounds with TRPC6 inh; percent change from control (negative = decrease, positive = increase), % at 10 µM; membrane potential fluorescence; AID 488927, 2010; actives 69% (n = 2,400);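 active = membrane potential signal moved up or down beyond 5 SD of buffer control wells, in both duplicate plates, actives on both sides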
TRPC4 ctr inh 2: mouse TRPC4 off-target activity of TRPC6 modulators, second screen | shares compounds with TRPC6 inh | HEK293 TRPC4/mu-opioid, membrane potential dye fluorescence; stimulated with maximal-effect DAMGO | AID 488928 | inhibition, % at 10 µM | actives 55% (n = 2,400);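 active = drop in membrane potential signal beyond 5 SD of the control wells in both duplicate plates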;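 note: TRPC4 counter screen for TRPC6 hits run under conditions tuned for TRPC6 not TRPC4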
TRPC6 block conf: mouse TRPC6 channel inhibitors, confirmation, HEK293 cells, membrane potential dye, duplicate | shares compounds with TRPC6 inh | AID 488960, 2010 | ACh-evoked depolarization | actives 43% (n = 3,300) | inhibition, % at 10 µM;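 active = fluorescence ratio falls more than 5 SD below the full-stimulation control mean, in both duplicate runs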;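 note: integrated fluorescence ratio of peak minus minimum over baseline after agonist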
TRPC6 act confirm: mouse TRPC6 channel activators, confirmation, HEK293 cells, membrane potential dye, duplicate | activation, % at 10 µM | shares compounds with TRPC6 inh | HEK293-TRPC6 membrane potential dye fluorescence, FDSS | actives 11% (n = 2,800);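 active = ratio signal rise beyond 5 SD above unstimulated control wells' mean, seen in both duplicate runs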
Each line names hits and unclear results; the compound was inactive in the other large screens (follow-up assays come after a bar, where shown); ! = not confirmed by another sample.

COC(=O)Cn1ncc(N(C)Cc2ccccc2)c(Cl)c1=O	none
CCOC(=O)C(C(=O)OCC)c1c([N+](=O)[O-])c(=O)n2c3c(cccc13)CCC2	none
COc1ccc(C2Nc3ccccc3C(=O)N2Cc2ccco2)cc1COc1ccccc1F (stereo not drawn)	none
COc1cccc(-n2nc(C(N)=O)c(O)cc2=O)c1	none
COc1ccc(CNC(c2ccccc2)c2ccc(Cl)cc2)cc1 (stereo not drawn)	none
Cn1c(SCC(=O)Nc2sc3c(c2C#N)CCC3)nnc1C1COc2ccccc2O1 (stereo not drawn)	TRPC6 inh -10.5 | TRPC4 sel inh 2 inactive | TRPC4 spec inactive | HEK293 MPD ctr 2-1 inactive | HEK293 MPD ctr-1 inactive | TRPC6 block conf 62.6%
CC(C(=O)Nc1ccc([N+](=O)[O-])cc1)N1CCN(C/C=C/c2ccccc2)CC1 (stereo not drawn)	TRPC6 inh -5.98 | HEK293 MPD ctr-2 inactive | HEK293 MPD ctr 2-2 inactive | TRPC4/MOR mod inactive | TRPC4 ctr inh 2 54.0% | TRPC6 block conf inactive | TRPC6 act confirm inactive
COC(=O)/C=C1/SC(=NC(=O)c2ccc(Cl)cc2)NC1=O	TRPC6 act 14 | HEK293 MPD ctr-2 134% | HEK293 MPD ctr 2-2 inactive | TRPC4/MOR mod 20% | TRPC4 ctr inh 2 inactive | TRPC6 block conf inactive | TRPC6 act confirm 56%
COc1ccc(C(=O)CN2CCN(c3cc(C)nc4ccccc34)CC2)cc1	none
CC(C)Oc1ccc(CSC(=N)N)cc1	none
CC(C)(C)c1ccc(OCC(=O)O)cc1	none
Cc1[nH]nc(-c2ccc(O)cc2O)c1-c1ccc(Cl)cc1	TRPC4 block -7, TRPC6 inh -5.75 | HEK293 MPD ctr-2 -79.0% | HEK293 MPD ctr 2-2 inactive | TRPC4/MOR mod -22.5% | TRPC4 ctr inh 2 80.5% | TRPC6 block conf inactive | TRPC6 act confirm inactive
CN(C)CCOC(=O)C1(c2ccccc2)CCCC1	TRPC6 inh -9.57 | TRPC4 sel inh 2 inactive | TRPC4 spec 2.4% | HEK293 MPD ctr 2-1 19.0% | HEK293 MPD ctr-1 5.8% | TRPC6 block conf inactive
Cc1cc(NCCCn2ccnc2)n2nc(-c3ccc(F)cc3)cc2n1	TRPC6 inh -10 | HEK293 MPD ctr-2 -300% | HEK293 MPD ctr 2-2 92% | TRPC4/MOR mod -54% | TRPC4 ctr inh 2 62% | TRPC6 block conf 72% | TRPC6 act confirm inactive
CC1=CC(C)(C)N(C(=O)CNC2CCCCC2)c2cc(C)ccc21	TRPC6 inh -5.56, Kir21 block -6.05 | HEK293 MPD ctr-2 125.5% | HEK293 MPD ctr 2-2 inactive | TRPC4/MOR mod 35.5% | TRPC4 ctr inh 2 57.5% | TRPC6 block conf 50.5% | TRPC6 act confirm inactive
Cc1ccc(/C=C2/NC(=O)N(c3ccccc3)C2=O)o1	none
O=C(O)c1ccccc1NC(=S)NC(=O)c1sc2ccccc2c1Cl	none
S=C(NCCN(C1CCCCC1)C1CCCC1)Nc1cccc(Cl)c1	TRPC6 inh -6.09, Kir21 block -4.55 | HEK293 MPD ctr-2 95.0% | HEK293 MPD ctr 2-2 inactive | TRPC4/MOR mod 18.5% | TRPC4 ctr inh 2 70.0% | TRPC6 block conf 56.5%
Cc1ccc2c(c1)N(C(=O)CCC(=O)NCCCN1CCOCC1)CCO2	none
COc1ccc(NC(=O)CN2C(=O)NC3(CCCC3)C2=O)cc1Cl	none
COc1ccc(-c2n[nH]c(C)c2-c2ccc(Cl)cc2)c(O)c1	none
Cc1ccc2nc(C)cc(N3CCOCC3)c2c1	TRPC6 inh -10.8 | HEK293 MPD ctr-2 -300.5% | HEK293 MPD ctr 2-2 96.5% | TRPC4/MOR mod -45.0% | TRPC4 ctr inh 2 69.0% | TRPC6 block conf 75.0% | TRPC6 act confirm inactive
CCN1CCCC(OC(=O)c2cc(-c3ccccc3Cl)nc3ccccc23)C1 (stereo not drawn)	TRPC4 potent 22, TRPC6 inh -5.5 | HEK293 MPD ctr-2 134% | HEK293 MPD ctr 2-2 inactive | TRPC4/MOR mod 24% | TRPC4 ctr inh 2 45% | TRPC6 block conf inactive
CN(C)CCN(C(=O)C1CCN(S(=O)(=O)c2cccs2)CC1)c1nc2c(F)cccc2s1	none
